Activity calls are given as the source filed them. The calls are words filed in the database; no cut-off is given here.

For three molecules, ED50, Activity and Rm results are on record in ChEMBL document CHEMBL3739352, “Anticonvulsant activity, crystal structures, and preliminary safety evaluation of N-trans-cinnamoyl derivatives of selected (un)modified aminoalkanols” (Eur J Med Chem, 2016).

For data set [1], the system named is Mus musculus. Nature of the data set: Anticonvulsant activity in ip dosed albino Carworth Farms No.1 mouse assessed as protection against 6-Hz electroshock-induced seizures after 0.25 hrs. The format is functional. Conditions: Carworth Farms No.1, ip. The method, boiled down: (§1)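 Quantitative i.p. evaluation in Carworth Farms No.1 albino mice, with graded doses in 0.5% methylcellulose. MES, scPTZ or 6-Hz (32 mA) seizure tests were run at 0.25 h.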

For another data set, the system named is Rattus norvegicus. As to the kind of experiment: Anticonvulsant activity in po dosed Sprague-Dawley rat assessed as protection against subcutaneous dosed pentetrazol-induced seizures after 0.5 hrs. The format is functional. The method, boiled down:
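Sprague-Dawley rats received graded oral doses suspended or dissolved in 0.5% methylcellulose. Challenge was maximal electroshock or subcutaneous pentetrazol at the stated time after dosing.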

Data set [2] has as its system Mus musculus. As to the kind of experiment: Anticonvulsant activity in ip dosed albino Carworth Farms No.1 mouse assessed as protection against subcutaneous dosed pentetrazol-induced seizures after 0.25 hrs. The data set is classed as functional. Conditions: Carworth Farms No.1, 0.25 h. In a few lines: as §1
In another data set the test system is Salmonella typhimurium. As to the kind of experiment: Mutagenicity in Salmonella typhimurium TA98 assessed as number of revertants at 10 ug/plate by Ames test (reference value: 23 +/- 3). The format is toxicity, organism-based. Conditions: salmonella enterica subsp. enterica serovar typhimurium.
In data set [3] the test system is Mus musculus. Nature of the data set: Neurotoxicity in albino Carworth Farms No.1 mouse at 100 mg/kg, ip after 0.5 hrs by rotarod test. The format is toxicity, organism-based. As to conditions: in vivo. In a few lines:
(§2)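 Mice (albino Carworth Farms No.1) were dosed i.p. at 30, 100 or 300 mg/kg in 0.5% methylcellulose. They were tested 0.5 and 4 h later on a 1-inch knurled rod rotating at 6 rpm. Neurotoxicity was scored if a mouse could not stay on the rod for at least 1 min in each of three trials. Results are given as animals toxic/animals tested, with deaths noted.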

Data set [4] deals with Mus musculus. Nature of the data set: Neurotoxicity in albino Carworth Farms No.1 mouse at 30 mg/kg, ip after 4 hrs by rotarod test. As to conditions: in vivo. The format is toxicity, organism-based. In a few lines:
as §2

Data set [5] has as its system Mus musculus. As to the kind of experiment: Anticonvulsant activity in albino Carworth Farms No.1 mouse assessed as protection against 6-Hz electroshock-induced seizures at 100 mg/kg, ip after 0.5 hrs. The data set is classed as functional, organism-based. The method, boiled down:
(§3)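 Carworth Farms No.1 albino mice were dosed i.p. at 100 mg/kg (0.5% methylcellulose solution or suspension). 6-Hz seizures were induced at 32 mA at 0.25, 0.5, 1.0, 2.0 and 4 h after injection. Results are given as animals protected / animals tested.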

Data set [6] relates to Mus musculus. As to the kind of experiment: Neurotoxicity in albino Carworth Farms No.1 mouse at 100 mg/kg, ip after 4 hrs by rotarod test. The data set is classed as toxicity, organism-based. Conditions: in vivo. In a few lines:
as §2

For data set [7], the system named is Mus musculus. Nature of the data set: Anticonvulsant activity in albino Carworth Farms No.1 mouse assessed as protection against 6-Hz electroshock-induced seizures at 100 mg/kg, ip after 4 hrs. The format is functional, organism-based. In a few lines: as §3
Data set [8] is described as follows: Lipophilicity of the compound using 65% methanol in water at 1 mg/ml by RT-TLC analysis. The format is physicochemical. Conditions: buffer. In a few lines:
(§4)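 Reversed-phase TLC with a methanol–water mobile phase at the stated methanol content (v/v). Compounds were spotted from 1 mg/mL methanol solutions after 1 h chamber saturation and located under UV light. Rf was measured and RM = log(1/Rf − 1) calculated.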

A short description of data set [9]: Lipophilicity of the compound at 1 mg/ml by RT-TLC analysis relative to 0% methanol. The format is physicochemical. As to conditions: methanol/water. In a few lines: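 Reversed-phase TLC used methanol–water mobile phases of 95–65% methanol. Compounds were applied from 1 mg/mL methanol solutions after 1 h chamber saturation, with UV detection. RM = log(1/Rf − 1) was calculated at each methanol level and extrapolated linearly (RM = RM0 + bC) to 0% methanol to give RM0.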

A short description of data set [10]: Lipophilicity of the compound using 95% methanol in water at 1 mg/ml by RT-TLC analysis. The data set is classed as physicochemical. As to conditions: buffer. The method, boiled down: as §4
Data set [11] deals with Mus musculus. Nature of the data set: Anticonvulsant activity in albino Carworth Farms No.1 mouse assessed as protection against maximal electroshock-induced seizures at 100 mg/kg, ip after 0.5 hrs. The data set is classed as functional, organism-based. The method, boiled down:
(§5)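 Mouse i.p. screen in Carworth Farms No.1 albino mice at 30, 100 or 300 mg/kg in 0.5% methylcellulose. Testing was at 0.5 and 4 h after injection, by maximal electroshock or by subcutaneous pentetrazol challenge. Scoring was number protected / number used.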

For data set [12], the system named is Mus musculus. As to the kind of experiment: Anticonvulsant activity in albino Carworth Farms No.1 mouse assessed as protection against subcutaneous dosed pentetrazol-induced seizures at 100 mg/kg, ip after 0.5 hrs. The format is functional, organism-based. In a few lines: as §5
The test system of data set [13] is Mus musculus. As to the kind of experiment: Neurotoxicity in albino Carworth Farms No.1 mouse at 300 mg/kg, ip after 4 hrs by rotarod test. The data set is classed as toxicity, organism-based. Conditions: in vivo. In a few lines:
as §2

Data set [14] is described as follows: Lipophilicity of the compound using 90% methanol in water at 1 mg/ml by RT-TLC analysis. As to conditions: buffer. The format is physicochemical. In a few lines:
as §4

Data set [15] concerns Mus musculus. Nature of the data set: Anticonvulsant activity in albino Carworth Farms No.1 mouse assessed as protection against 6-Hz electroshock-induced seizures at 100 mg/kg, ip after 0.25 hrs. The format is functional, organism-based. In a few lines: as §3
The subject of data set [16] is Mus musculus. Nature of the data set: Anticonvulsant activity in albino Carworth Farms No.1 mouse assessed as protection against 6-Hz electroshock-induced seizures at 100 mg/kg, ip after 1 hr. The format is functional, organism-based. The method, boiled down:
as §3

A short description of data set [17]: Lipophilicity of the compound using 85% methanol in water at 1 mg/ml by RT-TLC analysis. The data set is classed as physicochemical. Conditions: buffer. The method, boiled down:
as §4

Data set [18] deals with Mus musculus. As to the kind of experiment: Anticonvulsant activity in albino Carworth Farms No.1 mouse assessed as protection against subcutaneous dosed pentetrazol-induced seizures at 100 mg/kg, ip after 4 hrs. The format is functional, organism-based. In a few lines:
as §5

The subject of data set [19] is Mus musculus. Nature of the data set: Anticonvulsant activity in albino Carworth Farms No.1 mouse assessed as protection against maximal electroshock-induced seizures at 100 mg/kg, ip after 4 hrs. The data set is classed as functional, organism-based. In a few lines: as §5
Data set [20] can be described thus: Lipophilicity of the compound using 75% methanol in water at 1 mg/ml by RT-TLC analysis. The format is physicochemical. Conditions: buffer. In a few lines: as §4
The test system of data set [21] is Mus musculus. As to the kind of experiment: Anticonvulsant activity in albino Carworth Farms No.1 mouse assessed as protection against 6-Hz electroshock-induced seizures at 100 mg/kg, ip after 2 hrs. The format is functional, organism-based. The method, boiled down: as §3

With `CCCC(CCC)C(=O)O` [VALPROIC ACID], the ED50 in the data set on Mus musculus [1] amounted to 126 mg/kg; with Rattus norvegicus, 646 mg/kg; with Mus musculus [2] it was 220 mg/kg.

`Nc1ccc([N+](=O)[O-])cc1N`: the Activity in the data set on Salmonella typhimurium was determined as 647.

Turning to `CC(NC(=O)/C=C/c1ccccc1)C(=O)NCN1CCCCC1` (racemic), the Activity entry in the data set on Mus musculus [3], with Mus musculus [4], in the data set with Mus musculus [6] and in the data set on Mus musculus [13] was “Non-toxic” each time. For the same molecule, the outcome with Mus musculus [5], in the data set with Mus musculus [7], in the data set with Mus musculus [11], in the data set with Mus musculus [12], in the data set on Mus musculus [15] and in the data set on Mus musculus [16] was inactive. Further, the result with Mus musculus [18], in the data set with Mus musculus [19] and with Mus musculus [21] was inactive. Moreover, the Rm is 0.5 in data set [8]; 1.758 in data set [9]; -0.39 in data set [10]; -0.27 in [14]; -0.02 in data set [17]; 0.1 in data set [20].
